From ChEMBL document CHEMBL1144697, “9-cyano-1-azapaullone (cazpaullone), a glycogen synthase kinase-3 (GSK-3) inhibitor activating pancreatic beta cell protection and replication” (J Med Chem, 2008)
Activity calls are given as the source filed them. No cut-off for these calls is given here.

Tests used:
[1] = target: Glycogen synthase kinase-3 (Homo sapiens, UniProt P49840+P49841); assay: Inhibition of GSK3alpha/beta in pig brain; design: species or system Sus scrofa; conditions: target entry is the homologue from another species
[2] = Inhibition of starfish CDK1/cyclin B; design: species or system Asteroidea
Method in brief: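 Kinase inhibition assays at 15 µM final ATP, run in triplicate.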

[3] = target: Cyclin-dependent kinase 5/CDK5 activator 1 (Homo sapiens, UniProt Q00535); assay: Inhibition of recombinant CDK5/p25 expressed in Escherichia coli
Sequence of Cyclin-dependent kinase 5/CDK5 activator 1 (Q00535 whole entry): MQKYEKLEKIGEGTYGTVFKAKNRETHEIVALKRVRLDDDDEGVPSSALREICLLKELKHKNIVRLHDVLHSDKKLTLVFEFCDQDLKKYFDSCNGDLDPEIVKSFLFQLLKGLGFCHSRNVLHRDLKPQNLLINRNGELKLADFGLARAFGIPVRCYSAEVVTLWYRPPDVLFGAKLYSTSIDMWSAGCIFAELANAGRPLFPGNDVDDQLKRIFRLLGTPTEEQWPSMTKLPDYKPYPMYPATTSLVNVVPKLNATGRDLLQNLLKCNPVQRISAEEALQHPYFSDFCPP
Sequence of Cyclin-dependent kinase 5/CDK5 activator 1 (Q15078 whole entry, further chain): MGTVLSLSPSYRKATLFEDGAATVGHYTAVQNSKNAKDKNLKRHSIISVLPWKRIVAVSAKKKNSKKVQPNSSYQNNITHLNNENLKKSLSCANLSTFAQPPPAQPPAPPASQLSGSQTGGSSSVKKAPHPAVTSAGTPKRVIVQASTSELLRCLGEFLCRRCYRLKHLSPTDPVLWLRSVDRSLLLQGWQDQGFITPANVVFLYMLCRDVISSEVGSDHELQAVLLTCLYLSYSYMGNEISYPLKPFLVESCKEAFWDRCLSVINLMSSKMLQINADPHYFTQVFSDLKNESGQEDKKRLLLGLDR

[4] = Activation of Pax4 RNA expression in rat INS-1E cells at 1 uM after 4 hrs relative to control; assay type: functional, cell-based
Method in brief: (§1)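 Compound added to INS-1E cells for 4 h or 24 h. Pax4 and cyclophilin B transcripts quantified by qRT-PCR. Reported as fold change versus vehicle-treated control, with the control level set to 1. Mean of triplicates ± SD.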

INS-1E [5] = assay: Protection against glucose and palmitate-induced toxicity in rat INS-1E cells at 0.3 uM after 24 hrs; assay type: functional, cell-based
Method in brief: (§2)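 INS-1E cells treated with compound over a concentration range, with or without 0.3 mM BSA-coupled palmitate plus 25 mM glucose for 24 h. Viability/metabolic activity measured as an indirect readout of mitochondrial energy production. At least four wells per point; representative of ≥3 independent studies.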

INS-1E [6] = assay: Protection against glucose and palmitate-induced toxicity in rat INS-1E cells after 24 hrs; assay type: functional, cell-based; method in brief: as §2
Pancreatic beta cell [7] = assay: Stimulation of rat primary beta cell replication at 2 uM; assay type: functional
Method in brief: (§3)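 Isolated rat islets incubated with compound for 72 h, then disaggregated and spotted onto slides. Cells double-immunostained for C-peptide and Ki-67. Replication scored as % Ki-67+ among C-peptide+ cells, compared with untreated islets.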

INS-1E [8] = assay: Protection against glucose and palmitate-induced toxicity in rat INS-1E cells at 2 uM after 24 hrs; assay type: functional, cell-based; method in brief: as §2
INS-1E [9] = assay: Suppression of metabolic activity in rat INS-1E cells at 1 uM; assay type: functional, cell-based; method in brief: as §2
[10] = Activation of cyclophilin B gene expression in rat INS-1E cells at 1 uM after 4 hrs relative to control; assay type: functional, cell-based; method in brief: as §1
[11] = Inhibition of glucose and palmitate-induced apoptosis in rat INS-1E cells at 2 uM by DNA fragmentation assay; assay type: functional; design: scale not given: the % may be the effect or the level left
Method in brief: (§4)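 INS-1E cells preincubated 1 h with compound (µM), then exposed to toxic high glucose/palmitate for 24 h. Apoptosis read as cytosolic DNA fragments or caspase activity, as fold change versus untreated control ± SD. At least four wells per point; Student's t test against glucose/palmitate alone.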

Pancreatic beta cell [12] = assay: Stimulation of rat primary beta cell replication at 0.5 uM; assay type: functional; method in brief: as §3
[13] = Activation of Pax4 RNA expression in rat beta cells at 2 uM after 4 hrs relative to control; assay type: functional, cell-based; conditions: Pancreatic beta cell
Method in brief: (§5)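 Primary rat islets exposed to compound for 4 h. Pax4 and cyclophilin B expression measured by qRT-PCR as fold change versus vehicle-treated control (set to 1). Triplicates, mean ± SD.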

INS-1E [14] = assay: Inhibition of glucose and palmitate-induced apoptosis in rat INS-1E cells by DNA fragmentation assay; assay type: functional, cell-based; method in brief: as §4
[15] = Activation of cyclophilin B gene expression in rat INS-1E cells at 1 uM after 24 hrs relative to control; assay type: functional, cell-based; method in brief: as §1
[16] = Inhibition of glucose and palmitate-induced apoptosis in rat INS-1E cells at 2 uM by caspase activity assay; assay type: functional; design: scale not given: the % may be the effect or the level left; method in brief: as §4
INS-1E [17] = assay: Stimulation of rat INS-1E cell replication assessed as BrdU incorporation; assay type: functional, cell-based
Method in brief: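 INS-1E cells exposed to compound at various concentrations for 24 h. Replication measured as BrdU incorporation, given as fold increase versus untreated cells ± SD. At least four wells per point, two independent studies, Student's t test.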

[18] = Activation of cyclophilin B gene expression in rat beta cells at 2 uM after 4 hrs relative to control; assay type: functional, cell-based; conditions: Pancreatic beta cell; method in brief: as §5
SH-SY5Y = assay: Inhibition of GSK3 in human SHSY5Y cells assessed as beta-casein phosphorylation level in presence of MG132; assay type: cell-based; conditions: in the assay text read “beta-catenin” for “beta-casein”
Method in brief: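 Nearly confluent SH-SY5Y cells in DMEM with 10% FCS were co-treated with compound across a concentration range plus 2 µM MG132, DMSO ≤1% final. Phospho-β-catenin (Ser33/Ser37/Thr41) measured by ELISA and expressed as % of cells given MG132 alone (100%).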

[19] = Activation of Pax4 RNA expression in rat INS-1E cells at 1 uM after 24 hrs relative to control; assay type: functional, cell-based; method in brief: as §1
INS-1E [20] = assay: Inhibition of glucose and palmitate-induced apoptosis in rat INS-1E cells by caspase activity assay; assay type: functional, cell-based; method in brief: as §4
[21] = Activation of cyclophilin B gene expression in rat INS-1E cells at 10 uM after 4 hrs relative to control; assay type: functional, cell-based; method in brief: as §1
[22] = Activation of Pax4 RNA expression in rat INS-1E cells at 10 uM after 4 hrs relative to control; assay type: functional, cell-based; method in brief: as §1
[23] = Activation of cyclophilin B gene expression in rat INS-1E cells at 10 uM after 24 hrs relative to control; assay type: functional, cell-based; method in brief: as §1
[24] = Activation of Pax4 RNA expression in rat INS-1E cells at 10 uM after 24 hrs relative to control; assay type: functional, cell-based; method in brief: as §1
Pancreatic beta cell [25] = assay: Stimulation of rat primary beta cell replication at 5 uM; assay type: functional; method in brief: as §3

Structure (SMILES) | IC50 [1] | IC50 [3] | IC50 [2] | also measured
O=C1Cc2c([nH]c3cc(Cl)cc(Cl)c23)-c2ncccc2N1 | 0.8 µM | 100 µM | > 30 µM | 
O=C1Cc2c(n(Cc3ccccc3)c3ccccc23)-c2cnccc2N1 | 0.41 µM | > 10 µM | > 10 µM | 
N#Cc1ccc2[nH]c3c(c2c1)CC(=O)Nc1cccnc1-3 [CAZPAULLONE] | 0.008 µM | 0.3 µM | 0.5 µM | Fold change [4]: 4.87; Activity (INS-1E [5]): Active; Activity (INS-1E [6]): Active; Activity (Pancreatic beta cell [7]): inactive; Activity (INS-1E [8]): Active; Activity (INS-1E [9]): Active; Fold change [10]: 1.11; Activity [11]: >50%; Activity (Pancreatic beta cell [12]): 2.5; Fold change [13]: 2.4; Activity (INS-1E [14]): Active; Fold change [15]: 1.42; Activity [16]: >50%; Activity (INS-1E [17]): Dose-dependent effect; Fold change [18]: 0.73; Activity (SH-SY5Y): Dose-dependent effect; Fold change [19]: 0.56; Activity (INS-1E [20]): Active
COc1ccc2[nH]c3c(c2c1)CC(=O)Nc1ccncc1-3 | 0.39 µM | 0.4 µM | 0.2 µM | 
O=C1Cc2c([nH]c3ccc(Br)cc23)-c2ncccc2N1 [AZAKENPAULLONE] |  |  | 2 µM | 
CCn1c2c(c3ccccc31)CC(=O)Nc1ccncc1-2 | 0.8 µM | > 10 µM | 3.8 µM | 
Cc1ccc2[nH]c3c(c2c1)CC(=O)Nc1cccnc1-3 | 0.13 µM | > 10 µM | 8 µM | 
O=C1Cc2c([nH]c3ccc(C(F)(F)F)cc23)-c2ncccc2N1 | 0.008 µM | 10 µM | 1.65 µM | Fold change [21]: 1.2; Activity (INS-1E [6]): Active; Fold change [22]: 0.72; Activity (INS-1E [14]): Active; Fold change [23]: 1.3; Activity (INS-1E [17]): Dose-dependent effect; Fold change [24]: 0.61; Activity (SH-SY5Y): Dose-dependent effect; Activity (INS-1E [20]): Active
O=C1Cc2c([nH]c3ccc(Br)cc23)-c2ccccc2N1 [KENPAULLONE] |  |  |  | Activity (SH-SY5Y): Dose-dependent effect
O=C1Cc2c([nH]c3ccc(F)cc23)-c2cnccc2N1 | 0.051 µM | 0.26 µM | 1.2 µM | 
Cn1c2c(c3ccccc31)CC(=O)Nc1ccncc1-2 | 0.4 µM | > 10 µM | 8 µM | 
N#Cc1ccc2[nH]c3c(c2c1)CC(=O)Nc1ccc(Br)nc1-3 | 3.8 µM | 10 µM |  | 
O=C1Nc2cc(Br)ccc2/C1=C1/Nc2ccccc2/C1=N\O |  |  |  | Fold change [4]: 1.02; Fold change [10]: 1.04; Fold change [15]: 1.2; Fold change [19]: 0.81
Cc1cnc(-c2cnc(NCCNc3ccc(C#N)cn3)nc2-c2ccc(Cl)cc2Cl)[nH]1 [LADUVIGLUSIB] |  |  |  | Fold change [21]: 1.31; Fold change [22]: 0.78; Activity (Pancreatic beta cell [25]): 2.5; Fold change [23]: 1.12; Fold change [24]: 0.76
O=C1Cc2c(oc3ccc(Br)cc23)-c2ccccc2N1 | > 10 µM | > 10 µM | > 10 µM | 

Second part, led by results:

IC50 [1] | IC50 [3] | Structure (SMILES) | IC50 [2] | also measured
100 µM | 30 µM | O=C1Cc2c([nH]c3ccc(C(=O)O)cc23)-c2ncccc2N1 | 2.2 µM | 
0.021 µM | 0.032 µM | N#Cc1ccc2[nH]c3c(c2c1)CC(=O)Nc1ccncc1-3 | 0.031 µM | 
0.028 µM | 0.73 µM | N#Cc1ccc2c(c1)-c1[nH]c3ccc(C#N)cc3c1CC(=O)N2 | 0.12 µM | 
0.013 µM | 0.12 µM | O=C1Cc2c([nH]c3ccc(C(F)(F)F)cc23)-c2cnccc2N1 | 0.19 µM | 
> 10 µM | > 10 µM | O=C1Cc2c(n(-c3ccccc3)c3ccccc23)-c2ncccc2N1 | > 10 µM | 
0.063 µM | > 10 µM | O=C1Cc2c([nH]c3ccc(Cl)cc23)-c2ncccc2N1 | > 10 µM | 
13 µM | > 10 µM | CCn1c2c(c3ccccc31)CC(=O)Nc1cccnc1-2 | > 10 µM | 
0.8 µM | 4 µM | COc1ccc2[nH]c3c(c2c1)CC(=O)Nc1cccnc1-3 | 2 µM | 
2.1 µM | > 10 µM | O=C1Cc2c(n(Cc3ccccc3)c3ccccc23)-c2ncccc2N1 | > 10 µM | 
1.8 µM | > 10 µM | O=C1Cc2c([nH]c3c(F)cc(F)cc23)-c2ncccc2N1 | > 10 µM | 
> 10 µM | > 10 µM | O=C1Cc2c(oc3ccccc23)-c2ccccc2N1 | > 10 µM | 
0.018 µM | 0.21 µM | O=C1Cc2c([nH]c3ccc(Cl)cc23)-c2cnccc2N1 | 0.12 µM | 
1.4 µM | 5 µM | O=C1Cc2c([nH]c3ccc(O)cc23)-c2ncccc2N1 | 4 µM | 
0.12 µM | 2 µM | N#Cc1cc(I)c2[nH]c3c(c2c1)CC(=O)Nc1cccnc1-3 | 0.41 µM | 
0.025 µM | 6 µM | O=C1Cc2c([nH]c3ccc(I)cc23)-c2ncccc2N1 | 1 µM | Activity (INS-1E [6]): Active
0.052 µM | 0.18 µM | O=C1Cc2c([nH]c3ccc(Br)cc23)-c2cnccc2N1 | 0.11 µM | 
> 10 µM | > 10 µM | O=C1Cc2c(oc3ccc(Cl)cc23)-c2ccccc2N1 | > 10 µM | 
0.8 µM | 9 µM | O=C1Cc2c([nH]c3ccccc23)-c2ncccc2N1 | 7 µM | 
1 µM | 3 µM | Cn1c2c(c3ccccc31)CC(=O)Nc1cccnc1-2 | > 10 µM | 
0.41 µM | > 10 µM | O=C1Cc2c(n3c4c(cccc24)CC3)-c2ncccc2N1 | > 10 µM | 
0.08 µM | 3 µM | O=C1Cc2c([nH]c3ccc(F)cc23)-c2ncccc2N1 | 4.5 µM | Fold change [21]: 1.14; Activity (INS-1E [6]): Active; Fold change [22]: 0.97; Activity (INS-1E [14]): Active; Fold change [23]: 0.97; Activity (INS-1E [17]): Dose-dependent effect; Fold change [24]: 0.45; Activity (INS-1E [20]): Active
